Eleven molecules from ChEMBL document CHEMBL4020824, “Discovery of Potent and Orally Bioavailable Dihydropyrazole GPR40 Agonists” (J Med Chem, 2018) can be followed below.

Data set [1] deals with Liver. As to the kind of experiment: Half life in human liver microsomes at 1 to 3 uM incubated for 20 mins in presence NADPH measured up to 90 mins by LC/MS/MS analysis. The note with it: microsomes, 20 min, 3 µM. The data set is classed as ADME, microsome. (Liver microsomes are a subcellular fraction often used to study metabolism.)
Data set [2] has as its system Liver. As to the kind of experiment: Half life in rat liver microsomes at 1 to 3 uM incubated for 20 mins in presence NADPH measured up to 90 mins by LC/MS/MS analysis. The data set is classed as ADME, microsome. Conditions: microsomes, 20 min, 3 µM.
A short description of data set [3]: Cmax in cynomolgus monkey at 0.5 mg/kg, po administered as single dose measured up to 24 hrs post dose by LC-MS/MS analysis. In kind it is ADME, organism-based, Macaca fascicularis. Set-up: dose 0.5 mg/kg, route oral. Conditions: in vivo.
Data set [4] relates to Liver. Briefly: Stability in human liver microsomes assessed as parent compound remaining at 1 to 3 uM incubated for 20 mins in presence NADPH measured up to 90 mins by LC/MS/MS analysis. The data set is classed as ADME, microsome. Conditions: microsomes, 20 min, 3 µM. In short, it runs like this:
(§1)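 Human or rat liver microsomal incubations. The read-outs were % parent remaining, % D-ring dealkylation metabolites, % GSH adducts, and half-life (min). The metabolites followed were CYP450-mediated oxidative de-alkylation products (phenols) and GSH conjugates.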

The nature of data set [5]: Clearance in Sprague-Dawley rat at 1 mg/kg, iv administered as single dose measured up to 24 hrs post dose by LC-MS/MS analysis. The note with it: in vivo. The data set is classed as ADME, organism-based.
The nature of data set [6]: Half life in CD1 mouse at 1 mg/kg, iv administered as bolus dose or 1 mg/kg, po administered as single dose measured up to 24 hrs post dose by LC-MS/MS analysis. The data set is classed as ADME, organism-based. The note with it: in vivo.
Data set [7] in a line: Cmax in Sprague-Dawley rat at 3 mg/kg, po administered as single dose measured up to 24 hrs post dose by LC-MS/MS analysis. Set-up: dose 3 mg/kg, route oral. In kind it is ADME, organism-based. Conditions: in vivo.
Data set [8] relates to Liver. As to the kind of experiment: Stability in rat liver microsomes assessed as parent compound remaining at 1 to 3 uM incubated for 20 mins in presence NADPH measured up to 90 mins by LC/MS/MS analysis. The data set is classed as ADME, microsome. Conditions: microsomes, 20 min, 3 µM. In short, it runs like this: as §1
Data set [9] addresses T1, Free fatty acid receptor 1 (Homo sapiens, UniProt O14842). As to the kind of experiment: Agonist activity at human GPR40 expressed in CHOA12 cells assessed as induction of Ca2+ mobilization by FLIPR assay. In kind it is functional, cell-based. Background: Calcium flux is commonly read through the fluorescence of an indicator in the cells.
The nature of data set [10]: Volume of distribution at steady state in CD1 mouse at 1 mg/kg, iv via bolus dose or 1 mg/kg, po administered as single dose measured up to 24 hrs post dose by LC-MS/MS analysis. The data set is classed as ADME, organism-based. The note with it: in vivo, read-out: Vdss.
The nature of data set [11]: Oral bioavailability in C57BL6 mouse at 3 mg/kg administered as single dose via gavage measured up to 24 hrs post dose by LC-MS/MS analysis. The data set is classed as ADME, organism-based. The note with it: in vivo.
Data set [12] is described as follows: Half life in Sprague-Dawley rat at 1 mg/kg, iv administered as single dose measured up to 24 hrs post dose by LC-MS/MS analysis. The data set is classed as ADME, organism-based. Conditions: in vivo.
The nature of data set [13]: Clearance in CD1 mouse at 1 mg/kg, iv administered as bolus dose or 1 mg/kg, po administered as single dose measured up to 24 hrs post dose by LC-MS/MS analysis. In kind it is ADME, organism-based. Conditions: in vivo.
The nature of data set [14]: Cmax in C57BL6 mouse at 3 mg/kg, po administered as single dose via gavage measured up to 24 hrs post dose by LC-MS/MS analysis. The data set is classed as ADME, organism-based. Conditions: in vivo. Set-up: dose 3 mg/kg, route oral.
A short description of data set [15]: Tmax in C57BL6 mouse at 3 mg/kg, po administered as single dose measured up to 24 hrs post dose by LC-MS/MS analysis. In kind it is ADME, organism-based. Conditions: in vivo.
Data set [16] can be described thus: Volume of distribution at steady state in Sprague-Dawley rat at 1 mg/kg, iv administered as single dose measured up to 24 hrs post dose by LC-MS/MS analysis. The data set is classed as ADME, organism-based. The note with it: in vivo, read-out: Vdss.
Data set [17] in a line: Tmax in Sprague-Dawley rat at 3 mg/kg, po administered as single dose measured up to 24 hrs post dose by LC-MS/MS analysis. In kind it is ADME, organism-based. Conditions: in vivo.
The nature of data set [18]: Clearance in cynomolgus monkey at 0.2 mg/kg, iv administered as single dose measured up to 24 hrs post dose by LC-MS/MS analysis. In kind it is ADME, organism-based, Macaca fascicularis. Conditions: in vivo.
The nature of data set [19]: Half life in cynomolgus monkey at 0.2 mg/kg, iv administered as single dose measured up to 24 hrs post dose by LC-MS/MS analysis. The data set is classed as ADME, organism-based, Macaca fascicularis. Conditions: in vivo.
Data set [20] can be described thus: Volume of distribution at steady state in cynomolgus monkey at 0.2 mg/kg, iv administered as single dose measured up to 24 hrs post dose by LC-MS/MS analysis. The note with it: in vivo, read-out: Vdss. The data set is classed as ADME, organism-based, Macaca fascicularis.
Data set [21] can be described thus: Oral bioavailability in cynomolgus monkey at 0.5 mg/kg administered via gavage as single dose measured up to 24 hrs post dose by LC-MS/MS analysis. In kind it is ADME, organism-based, Macaca fascicularis. The note with it: in vivo.
A short description of data set [22]: Tmax in cynomolgus monkey at 0.5 mg/kg, po administered as single dose measured up to 24 hrs post dose by LC-MS/MS analysis. In kind it is ADME, organism-based, Macaca fascicularis. Conditions: in vivo.
Data set [23] concerns the target T2, Peroxisome proliferator-activated receptor gamma (Homo sapiens, UniProt P37231).
T2 sequence (P37231 whole entry): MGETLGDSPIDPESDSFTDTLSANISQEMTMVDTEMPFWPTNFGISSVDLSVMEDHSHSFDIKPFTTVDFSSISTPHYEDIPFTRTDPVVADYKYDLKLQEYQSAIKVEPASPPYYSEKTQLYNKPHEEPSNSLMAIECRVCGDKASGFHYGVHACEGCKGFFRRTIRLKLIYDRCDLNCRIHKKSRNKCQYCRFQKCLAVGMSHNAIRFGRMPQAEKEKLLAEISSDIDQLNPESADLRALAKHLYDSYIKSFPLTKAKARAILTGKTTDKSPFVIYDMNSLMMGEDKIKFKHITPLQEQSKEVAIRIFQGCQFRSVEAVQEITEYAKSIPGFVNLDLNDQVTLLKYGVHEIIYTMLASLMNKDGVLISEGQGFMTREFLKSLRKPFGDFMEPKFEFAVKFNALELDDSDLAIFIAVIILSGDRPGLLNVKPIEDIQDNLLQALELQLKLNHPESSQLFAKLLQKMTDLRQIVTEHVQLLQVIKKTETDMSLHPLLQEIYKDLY
Briefly: Agonist activity at PPARgamma (unknown origin).

A short description of data set [24]: Oral bioavailability in Sprague-Dawley rat at 3 mg/kg administered via gavage as single dose measured up to 24 hrs post dose by LC-MS/MS analysis. The data set is classed as ADME, organism-based. The note with it: in vivo.
The target in data set [25] is T1, Free fatty acid receptor 1. Briefly: Agonist activity at human GPR40 expressed in CHOA12 cells assessed as induction of Ca2+ mobilization at 8.3 uM by FLIPR assay relative to compound 2. In kind it is functional, cell-based.
The subject of data set [26] is Liver. Briefly: Drug level in human liver microsomes treated with 2-((4S,5S)-1-(4-(((3R,4R)-1-(5-Ethoxy-2-fluorophenyl)-3-methylpiperidin-4-yl)oxy)phenyl)-4-methyl-3-(trifluoromethyl)-4,5-dihydro-1H-pyrazol-5-yl)acetic acid at 1 to 3 uM incubated for 20 mins in presence of NADPH measured after 90 mins by LC/MS/MS analysis. In kind it is ADME, microsome. In short, it runs like this: as §1

For data set [27], the system named is Liver. As to the kind of experiment: Drug level in rat liver microsomes treated with 2-((4S,5S)-1-(4-(((3R,4R)-1-(5-Ethoxy-2-fluorophenyl)-3-methylpiperidin-4-yl)oxy)phenyl)-4-methyl-3-(trifluoromethyl)-4,5-dihydro-1H-pyrazol-5-yl)acetic acid at 1 to 3 uM incubated for 20 mins in presence of NADPH measured after 90 mins by LC/MS/MS analysis. In kind it is ADME, microsome. Summed up: as §1

The source made the active and inactive calls. The rule behind the calls is not given here.

T1 sequence (O14842 whole entry): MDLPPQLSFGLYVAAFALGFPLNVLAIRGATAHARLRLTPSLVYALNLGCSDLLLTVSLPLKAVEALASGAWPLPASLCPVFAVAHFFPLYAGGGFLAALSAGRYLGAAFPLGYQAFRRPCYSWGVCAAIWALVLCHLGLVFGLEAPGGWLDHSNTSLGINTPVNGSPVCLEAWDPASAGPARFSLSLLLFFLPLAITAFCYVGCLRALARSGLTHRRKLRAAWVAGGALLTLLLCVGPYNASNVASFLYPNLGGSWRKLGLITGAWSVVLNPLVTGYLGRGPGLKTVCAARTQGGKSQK

As usually defined, the Cmax is the peak of the concentration-time curve. The half-life is how long it takes for the measured level to halve. In general, EC50 refers to the midpoint of the concentration-response curve. As a reminder, the bioavailability is the share of a dose that reaches the circulation, judged against a reference dose that is usually intravenous. A word on the Tmax: it is the time from dosing to the highest level. For `COc1ccc(F)c(N2CCC(Oc3ccc(N4N=C(C(F)(F)F)[C@@H](C)[C@@H]4CC(=O)O)cc3)CC2)c1`, the t1/2 in the data set with Liver [1] is 0.8 h; in the data set with Liver [2] it was 0.383 h. In addition, the results for the Cmax in data set [3], in data set [7] and in [14] were 200 nM, 1100 nM and 3400 nM, respectively. Also, the figures for the Stability with Liver [4] and with Liver [8] were 42% and 27%, respectively. In addition, the clearance in data set [5] was 17 mL/min/kg; in data set [13] it was 6 mL/min/kg; in [18], 6.6 mL/min/kg. Besides, the half-life was 1.5 h in [6], 1.4 h in data set [12] and 5.3 h in data set [19]. The EC50 in [9] is 0.11 µM; in [23], > 50 µM. In addition, the Vd in [10] was determined as 0.8 L/kg; in [16], 0.6 L/kg; in [20], 1.7 L/kg. The figures for the bioavailability in data set [11], in data set [21] and in data set [24] were 96%, 66% and 36%, respectively. Besides, the Tmax in data set [15] amounted to 1 h; in [17], 0.7 h; in data set [22], 2 h.

`C[C@@H]1C(C(F)(F)F)=NN(c2ccc(OC3CCN(c4cccc(F)n4)CC3)cc2)[C@H]1CC(=O)O`: in [9], the EC50 fell in the range of 0.39 to 0.86 µM.

In the case of `COc1cc(N2CCC(Oc3ccc(N4N=C(C(F)(F)F)[C@@H](C)[C@@H]4CC(=O)O)cc3)CC2)c(F)cn1`, in data set [9], the EC50 fell in the range of 0.15 to 0.18 µM.

Turning to `COc1ccc(F)c(N2CC[C@@H](COc3ccc(N4C[C@H](C(F)(F)F)C[C@@H]4CC(=O)O)cc3)C2)c1`, the outcome in [25] was Active.

Regarding `C[C@@H]1C(C(F)(F)F)=NN(c2ccc(OC3CCN(c4cc(Cl)ccc4Cl)CC3)cc2)[C@H]1CC(=O)O`, in [9], the EC50 was 0.25 µM.

Take `C[C@@H]1CN(c2cc(O)ccc2F)CC[C@H]1Oc1ccc(N2N=C(C(F)(F)F)[C@@H](C)[C@@H]2CC(=O)O)cc1`: the Drug uptake result in the data set on Liver [26] and in the data set on Liver [27] was “Metabolite_Detected” each time.

The molecule `COc1ccc(F)c(-c2ccc(Cc3ccc(N4N=C(C(F)(F)F)[C@@H](C)[C@@H]4CC(=O)O)cc3)c(C)c2)c1` returned an EC50 in [23] of 2.6 µM.

On to `COc1ccc(F)c(N2CCC(Oc3ccc(N4C[C@H](C(F)(F)F)C[C@@H]4CC(=O)O)cc3)CC2)c1`, for which, in [25], the outcome was Active.

Take `CCOc1cc(N2CC[C@@H](Oc3ccc(N4N=C(C(F)(F)F)[C@@H](C)[C@@H]4CC(=O)O)cc3)[C@H](C)C2)c(Cl)cn1`: the EC50 in [9] fell in the range of 0.19 to 0.25 µM.

`COc1ccc(F)c(N2CCC(Oc3ccc(N4C[C@H](C(F)(F)F)C[C@@H]4CC(=O)O)cc3)C2)c1` (stereo partly specified): the EC50 in data set [9] lay within 2.83 to 5.36 µM. For the same molecule, the outcome in data set [25] was Active.

With `CCOc1ccc(F)c(N2CCC(Oc3ccc(N4N=C(C(F)(F)F)[C@@H](C)[C@@H]4CC(=O)O)cc3)CC2)c1`, the EC50 in data set [9] amounted to 0.22 µM.
